# Screening data deposited in PubChem by several laboratories.
# An excerpt weighted towards active compounds, which were near 2% of everything screened.
# PG9 binder – small molecules binding HIV-1 gp120 antibody PG9; AID 624416; TR-FRET gp120-PG9 antibody binding; inhibition, % at 6.7 µM; hit rate 0.43% among 360,000; in the data active = inhibition above about 8.5%
# Rev-erbA mod – modulators of human Rev-erb alpha DNA binding; Rev-erbα–FITC-DNA binding, fluorescence polarization, 90 min; activity, % at 10 µM; hit rate 0.79% among 370,000; AID 1259318;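 active = activity above about 14%, limit read from the data; passing the limit was not always enough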;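 also: 0% = DMSO wells with 35 nM protein and 100% = DMSO wells with 750 nM protein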
# NR2E3 ag-1 – activates human NR2E3 receptor. CHO-S Gal4-NCOR/VP16-NR2E3 two-hybrid, luciferase. inhibition of corepressor binding, % at 3.98 µM. hit rate 0.35% among 360,000. AID 602229;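 active = inhibition above the mean of all tested compounds plus 3 SD, cut at about 70% in these data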;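 also: 0% = DMSO with NR2E3 transfected cells and 100% = cells lacking NR2E3 construct; higher means lower luciferase signal from less NR2E3 corepressor binding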
# Target sequence (Q9Y5X4 whole entry, looked up, the tested form may be a part): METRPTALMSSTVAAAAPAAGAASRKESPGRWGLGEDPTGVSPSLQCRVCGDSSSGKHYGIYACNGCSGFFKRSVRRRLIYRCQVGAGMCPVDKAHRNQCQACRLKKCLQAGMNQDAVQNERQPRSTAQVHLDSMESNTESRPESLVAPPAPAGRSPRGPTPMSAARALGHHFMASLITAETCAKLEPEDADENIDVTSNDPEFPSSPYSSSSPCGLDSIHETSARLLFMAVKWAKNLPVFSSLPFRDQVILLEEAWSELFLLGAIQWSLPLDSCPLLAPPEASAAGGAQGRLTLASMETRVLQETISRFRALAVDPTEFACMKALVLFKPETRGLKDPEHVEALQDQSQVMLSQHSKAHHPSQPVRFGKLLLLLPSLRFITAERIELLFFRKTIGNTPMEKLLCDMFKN
# Neddyl block – cullin neddylation inhibition. calls only at 25 µM. AID 651699. hit rate 0.58% among 360,000. TR-FRET cullin neddylation, biochemical; in the data active = inhibition above about 36%
# NR2E3 ag-2 – activates human photoreceptor nuclear receptor NR2E3; Q9Y5X4; GST-NR2E3/biotin-RetCOR TR-FRET, 1536-well; inhibition of corepressor binding, % at 4.78 µM; hit rate 0.12% among 320,000;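 active = percent inhibition above the cutoff of mean plus 3 SD of all tested compounds, set per screening campaign, cut at about 20% in these data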;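 also: 0% = DMSO wells and 100% = biotin wells as full block of FRET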
#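 system = GST-tagged NR2E3 plus biotinylated RetCOR corepressor | input = 1.35 nM GST-NR2E3 | also added = 7 nM biotin-RetCOR | schedule = 5 h incubation at 4 °C | measured by = TR-FRET with europium anti-GST and streptavidin-D2, 340 nm excitation | read-out = percent loss of FRET ratio relative to control wells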
# Neddyl inh conf – confirmation of human cullin neddylation inhibitors. shares compounds with Neddyl block. TR-FRET cullin neddylation biochemical assay. AID 652217. hit rate 13% among 1,800. calls only at 25 µM; in the data active = inhibition above about 40%;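 also: neddylation substrate is the cullin 1 ring ligase complex with SKP2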
# Active calls of the source: *; i = inactive; / = no result shown; + = active, no number.
SMILES,PG9 binder,Rev-erbA mod,NR2E3 ag-1,Neddyl block,NR2E3 ag-2,Neddyl inh conf
Cc1cccc(CNc2ncnc3ccc(-c4ccc5c(c4)OCCO5)cc23)c1,-1,2,8,+,4,i
CCN(CC)S(=O)(=O)c1cccc(-c2cn3cc(C)ccc3n2)c1,0,-4,-78,+,0,i
COc1cccc(OC)c1NC(=O)OC1CCC12CCC(c1ccccc1)CC2 (stereo not given),/,-11,/,/,/,/
COC(=O)c1cc(-c2cccc([N+](=O)[O-])c2)c2c(=O)[nH]c(=O)n(C)c2n1,-2,-3,22,i,2,/
COc1cc2c(cc1OC)C(COc1ccc(C(C)C)cc1)NCC2 (stereo not given),-1,2,-19,+,2,i
CCCN(CC1CC1)C(=S)NC(=O)c1ccccc1C,3,-8,-13,i,/,/
CCOC(=O)Cc1nc(N2CCCN(C(C)=O)CC2)c2c(C)c(C(=O)OCC)sc2n1,/,7,/,/,/,/
COC(=O)[C@]12C[C@H](CC(=O)NCc3cccc(C(F)(F)F)c3)C(=O)N(Cc3cccc4ccccc34)C1=C[C@H](COCc1ccccc1)O[C@@H]2C,/,-3,/,/,/,/
CC(C)Cc1csc(NC(=O)c2ccc(Cl)cc2)c1C(=O)O,0,-1,-54,+,0,i
CC1CCN(C(=O)c2[nH]cnc2C(=O)N(C)CCO)CC1,-1,7,/,/,/,/
CC(=O)Nc1ccc(/C=C/c2nc3ccccc3o2)cc1,0,2,-182,+,1,/
C=CCOC(=O)COc1ccc2c(C)c(C)c(=O)oc2c1C,0,-4,-5,+,-5,/
O=C(O)c1cc(N2CCCCC2)nc2ccccc12,1,3,34,+,/,+
C=Cc1c(C)/c2[n-]/c1=C\c1[n-]c(c(CC)c1C)/C=c1\[n-]c3c(c1C)C(=O)C(C(=O)O)C=3c1[n-]c(c(C)c1CCC(=O)O)\C=2.[Cu] (stereo not given),/,-37,/,/,/,/
COCCn1c(SCC(=O)Nc2ccc(F)cc2)nc2c(c1=O)SCC2,-1,-2,1,i,/,/
Cc1ccsc1C(=O)N1CCC1(C)C(=O)NS(=O)(=O)c1ccc(Br)cc1 (stereo not given),0,1,-23,i,/,/
C/C(=N\NC(=O)c1cc(Br)ccc1O)c1cccc(NC(=O)c2ccccc2F)c1,-2,2,-91,+,0,i
O=C(Cc1cc(C(F)(F)F)cc(C(F)(F)F)c1)Nc1c(-c2ccccc2)[nH][nH]c1=O,-2,-7,/,i,/,/
O=[N+]([O-])c1ccc(-c2nc(Cl)c3c(n2)CCCC3)o1,-3,-2,2,i,/,/
CN(Cc1ccccc1F)C(=O)CN1c2cccc3cccc(c23)S1(=O)=O,-3,5,-5,+,2,+
O=C(NCCCN1CCCC1=O)c1c(O)nc2ccccn2c1=O,0,-1,-9,+,2,i
Nn1c(SCC(=O)NC2CCCCC2)nnc1-c1cc(-c2ccc(F)cc2)n[nH]1,/,7,/,/,/,/
O=C(NN1C(=O)c2ccccc2NC1c1ccccn1)c1ccccc1 (stereo not given),0,2,-30,+,-2,/
Cc1cc(=O)c2c([nH]1)c(C)cc1[nH]c(C)c(C)c12,-8,-7,-15,+,0,/
COc1ccc2oc(C(=O)OC(C)C(=O)N(C)c3ccccc3)c(C)c2c1 (stereo not given),-1,-3,-20,+,-3,/
SMILES,PG9 binder,Rev-erbA mod,NR2E3 ag-1,Neddyl block,NR2E3 ag-2,Neddyl inh conf
COc1ccc(-c2ccc(C(=O)NCc3ccc(C(F)(F)F)cc3)c3occc23)c(C)c1,0,5,-13,+,/,i
CCOc1ccc(NC(=O)c2ccc(OC)cc2)cc1,1,4,-48,i,2,/
CC(C)N(C)c1ncnc2c1ncn2[C@H]1CN(Cc2ccc(Cl)cc2)C[C@@H](CO)O1,-1,2,1,i,/,/
c1ccc(Nc2cccc3c(Nc4ccccc4)cccc23)cc1,4,-4,-35,+,2,+
O=C(NCCCCc1ccccc1)c1ccc(F)cc1,-3,6,-26,i,0,/
NC(=O)c1cnn2c(-c3cccc(C(F)(F)F)c3)ccnc12,-3,9,19,+,4,i
Cc1nc2ccc(C(=O)N3CCN(C(=O)C(Cl)Cl)CC3)cc2n1C1CCCC1,/,-2,/,/,/,/
COC(=O)/C(=C\c1ccc2c(c1)c1ccccc1n2C)NC(=O)c1ccccc1,-1,-1,-28,+,-2,i
C[C@@H]1ON(C)[C@H]2C[C@H]3c4cc(-c5cc6ccccc6o5)ccc4CCN3C[C@@H]12,-1,-5,/,/,/,/
Cc1cc2c(c(N)n1)c(=O)oc1ccccc12,1,5,-11,+,1,i
C(=C\c1ccc2nncn2c1)/c1ccccc1,-3,-3,-28,+,/,+
COc1ccc2oc(C(=O)OCC(=O)Nc3ccc(OC)c(S(N)(=O)=O)c3)c(C)c2c1,-2,2,4,+,-1,/
COCCn1c(-c2ccccc2)nc2c(c(=O)c3ccccc3n2C)c1=O,/,/,/,/,-5,/
O=c1cc(-c2ccccc2)[nH]n1-c1ccccc1,-2,-1,-21,i,/,/
O=C(Nc1ccc(Cl)c(C(F)(F)F)c1)c1ccncc1,-1,5,3,i,-2,/
CC1CCN(C(=O)CN2c3cccc4cccc(c34)S2(=O)=O)CC1,0,2,-3,+,1,/
CCOc1ccc(NC(=O)COC(=O)CCC(=O)c2cccs2)cc1,1,-9,26,i,2,/
CN(C)C(=O)CCC(=O)N1CCCC(C(=O)c2ccc3c4c(cccc24)CC3)C1 (stereo not given),-1,-2,-5,+,0,i
CC1(C)C(O)=C(c2nc3ccccc3[nH]2)C(=N)N1c1ccccc1,0,2,14,+,1,/
COc1cc(C(=O)NNC(=S)NC(=O)c2ccc(F)cc2)cc(OC)c1OC,1,-2,0,+,-2,i
C=CCNC(=O)CSc1nc2c(c(=O)[nH]1)CCCC2,/,-2,/,/,/,/
Cc1cccc(Cc2cnc(N3C(=N)SC(c4ccccc4)C3=O)s2)c1 (stereo not given),0,-5,-14,i,-1,/
CCc1cc2cc(C(=O)N3CCN(Cc4ccccc4)CC3)sc2s1,0,-11,-6,i,-3,/
COc1ccc(C)cc1NC(=O)C1CCCN(S(=O)(=O)c2ccc3[nH]c(=O)ccc3c2)C1 (stereo not given),-1,-2,7,i,2,/
O=C(N/N=C/C=C\c1ccco1)c1ccccn1,-5,0,-16,+,-5,i
COC(=O)c1cc(NC(=O)c2c(-c3ccccc3)noc2C)ccc1N1CCOCC1,1,-1,-12,+,3,i
COc1ccc(Cl)c2sc(NC(=O)C3=COCCO3)nc12,-2,4,-26,+,-2,i
